# Lmaj promast: Leishmania major promastigote growth inhibition. AID 1063. 9% of 200,000 active. Leishmania major promastigotes, resazurin fluorescence viability. inhibition, % at 10 µM; in the data active means inhibition above about 50%;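 further: promastigotes grown with compound for 44 hours at 28 °C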
# Dynein cargo inh: dynein cargo transport inhibition; z-score, hits read low; AID 1381; 0.47% of 220,000 active; 3617.4 mouse cells, GR-EGFP nuclear translocation imaging; test concentration mostly 20 µM; stimulated with dexamethasone, 1 µM; active compounds read low;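 active means plate z-score of nuclear minus cytoplasmic receptor signal below a set negative limit, without overly bright fluorescence or cell loss, cut at about -3.5 in these data, passing the limit was not always enough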;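 further: z-score of nuclear minus cytoplasmic ring GR-EGFP intensity difference per well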
#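 Also added – dexamethasone, 1.0 µM final · Buffer or medium – tet-free, stripped-serum medium · Schedule – induction 48 h, compound 1 h, agonist 30 min · Detection – formaldehyde fixation, Hoechst nuclear stain, 10x automated fluorescence imaging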
# MT stabilize HCS: microtubule stabilization, imaging screen. HeLa tubulin immunostaining HCS, 24 h; share of cells brighter than vehicle mean+2SD. % tubulin-high responders, % at 10 µM. 0.83% of 200,000 active. AID 2205;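 active means plate Z-score above 3 for both tubulin-high and condensed-nucleus cell shares, with cell loss under 80%, at 10 µM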;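 further: anti alpha tubulin signal scored within the nucleus-defined area of each cell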
# bCat nuc transl: alters nuclear translocation of beta-catenin in HeLa cells; immunofluorescence imaging; AID 1665; 0.3% of 190,000 active; nuclear translocation activity, % at 5 µM;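 active means nuclear translocation activity above 50% at 5 µM, with a well cell count of 50 or more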;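 further: per-cell ratio of nuclear to cytoplasmic median beta-catenin stain intensity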
#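 assay system = human HeLa cells, endogenous beta-catenin | times = compound treatment 24 h, 37°C, 5% CO2 | detection = Anti-beta-catenin immunofluorescence on PFA-fixed, Triton-permeabilized cells, DAPI nuclei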
# HSV replic up: increases HSV replication in cells; HSV replication augmentation in cells, fold increase; maximum fold increase; 0.005% of 220,000 active; AID 1956; in the data active means maximum fold increase above about 1.5; tested in PC3 cells
# A number is an active result; 0 = inactive; ? = inconclusive; - = not tested or not shown. Sampled rows, rich in hits. Any-hit rate of the full collection: about 8.9%.
SMILES,Lmaj promast,Dynein cargo inh,MT stabilize HCS,bCat nuc transl,HSV replic up
Cc1ccc2nc(-c3ccccc3Cl)cc(C(=O)Nc3cc(C)on3)c2c1,55,0,0,0,0
COc1ccccc1C(=O)N1CCN(Cc2nc3cc([N+](=O)[O-])ccc3n2C)CC1,0,0,0,0,0
COc1cccc(Nc2nnc(SCC(=O)N(CC(C)C)CC(C)C)s2)c1,99,0,0,0,0
CCCCC(=O)NC(Nc1sc2c(c1C(N)=O)CCCC2)(C(=O)OCC)C(F)(F)F (centres undefined),0,0,0,0,0
CCOC(=O)Cc1csc(NC(=O)c2sc3nc4cc(C)ccc4cc3c2N)n1,0,0,0,0,0
COC(=O)c1ccccc1NC(=O)NCc1ccco1,0,0,0,0,0
O=C(C1CCC1)N1CCN(Cc2ccccc2)CC1,0,0,0,0,0
Cc1ccc(C)c(NC2=NS(=O)(=O)c3ccccc32)c1,0,0,0,0,0
Cc1cccc(CSCCNC(=O)c2ccc(N(C)S(=O)(=O)c3ccccc3)cc2)c1,0,0,0,0,0
Cc1ccc(C)c2[nH]c(=O)c(C(c3nnnn3Cc3ccco3)N3CCc4ccccc4C3)cc12 (centres undefined),93.7,0,0,0,0
COc1cccc(NC(=O)CCNS(=O)(=O)c2cccc3nsnc23)c1,0,0,0,0,0
CCCc1cc(C(=O)Nc2ccc(F)cc2F)no1,0,0,0,-,0
O=C(O)c1cccnc1Nc1ccc(Cl)cc1,0,0,0,0,0
Cc1ccc(N/C(N)=N/c2nc(CSc3nnc(C)s3)cc(=O)[nH]2)c(C)c1,0,0,12.5,0,0
COc1ccc(CC2(CO)CCN(Cc3ccc(OC(F)(F)F)cc3)CC2)cc1,77.6,0,0,0,0
CN(Cc1cn(C)nc1-c1ccc(Oc2ccccc2)cc1)CC1COCCO1 (centres undefined),85,0,0,0,0
Cc1ccc(C)c(OCC(=O)N/N=C/c2c(C)nn(-c3ccccc3)c2Cl)c1,0,0,21.5,0,-
Cc1ccccc1S(=O)(=O)c1c(C)cc(C)n(C)c1=O,0,0,0,0,-
CCOC(=O)c1[nH]c(C)c(C(=O)c2ccc(C)cc2)c1C,0,0,44.0,-,0
CCc1oc2ccccc2c1C(=O)CCN1CCCCC1,73.6,0,0,0,0
CCn1c(C)nc2cc(C(=O)N=Nc3c(O)[nH]c4ccccc34)ccc21,53.7,0,0,0,0
CCN(CC)c1ccc(/C=N/NC(=O)c2cccc(S(=O)(=O)N3CCOCC3)c2)cc1,72.8,0,0,-,0
O=C(Nc1cc(Sc2ccccn2)cc([N+](=O)[O-])c1)c1cccc(F)c1,95,0,0,0,0
COc1cccc(-n2nc(C(N)=O)c(O)cc2=O)c1,0,0,0,0,0
COc1cccc(-c2cc(C(=O)Nc3c(C)nn(Cc4ccccc4C)c3C)no2)c1,52.5,0,0,0,0
SMILES,Lmaj promast,Dynein cargo inh,MT stabilize HCS,bCat nuc transl,HSV replic up
O=C(Nc1cccnc1)OC1CCCCC1,0,0,0,0,0
COc1ccc(Cl)cc1NC(=O)NC(C)C,95,0,0,0,0
O=C(CSc1nnc(-c2cccc(S(=O)(=O)N3CCCCC3)c2)o1)NCCC1=CCCCC1,0,0,0,0,0
COc1cc(/C=N/NC(=O)c2cccnc2)ccc1OS(=O)(=O)c1cc(C)ccc1C,97.0,0,0,0,0
COc1ccc(-c2c(-c3ccc(O)cc3O)n[nH]c2C)cc1OC,0,0,35,-,0
COC(=O)c1ccc(CSc2nnc(-c3c[nH]c4ccccc34)n2-c2ccccc2)cc1,0,0,0,0,0
COc1ccc(C(=O)/C(C#N)=N/Nc2ccccc2[N+](=O)[O-])cc1,0,0,0,59,0
O=C(O)C1CC(c2ccccc2)=NO1 (centres undefined),0,0,0,0,0
COc1ccc(NC(=O)C(c2cc3c(cc2[N+](=O)[O-])OCO3)N(C)c2ccccc2)cc1 (centres undefined),81,0,0,0,0
Cc1ccc2nc(/C(C#N)=C\c3ccc(Oc4ccc(C(F)(F)F)cc4[N+](=O)[O-])cc3)[nH]c2c1,0,0,0,0,0
COc1ccc(S(=O)(=O)NCC(c2cccnc2)N2CCN(c3ccc(F)cc3)CC2)cc1C (centres undefined),96.4,0,0,0,0
CC(C)N(Cc1cc2ccccc2[nH]c1=O)C(=O)C1CCCCC1,0,0,0,0,0
CC(C)=CCC/C(C)=C/C=N/NC(=O)c1ccccc1[N+](=O)[O-],94.4,0,0,0,0
COc1ccc(NC(=O)CSc2nc3ccccc3c(=O)n2CCCN2CCC(C)CC2)c(OC)c1,55,0,0,0,0
O=[N+]([O-])c1cccc(/C=N/n2c(-c3cccnc3)n[nH]c2=S)c1,55,0,0,0,0
O=C(N/N=C/c1cccs1)C(=O)Nc1cccc(Cl)c1,0,0,0,0,0
Cc1cc(C(=O)N/N=C/c2c(C)nn(-c3ccccc3)c2C)n[nH]1,-,0,-,0,0
O=C1C2C3C=CC(c4ccccc4)(C2C(=O)N1c1cccc(Cl)c1)C1C(=O)N(c2cccc(Cl)c2)C(=O)C31 (centres undefined),68.0,0,0,0,0
CCOC(=O)c1ccc(Oc2c(C)oc3c(CN4CCN(C)CC4)c(O)ccc3c2=O)cc1,100,0,0,0,0
OCCC1CN(Cc2nc3ccccc3s2)CCN1C1CCCC1 (centres undefined),66.8,0,0,0,0
COc1ccc(C(CNC(=O)c2cccc(Br)c2)N2CCCC2)cc1 (centres undefined),54,0,0,-,0
CC(=O)c1ccc(OCc2cc([N+](=O)[O-])cc3c2OCOC3)cc1,75.5,0,0,0,0
Cc1ccccc1NC(=S)N(CCCN1CCOCC1)Cc1cccnc1,0,0,0,0,0
CCN(Cc1ccccc1)c1ccc(/C=C(\C#N)c2ccccn2)cc1,0,0,0,0,?
CC(/C=N/Nc1nnc2c(n1)[nH]c1ccccc12)=C\c1ccco1,0,0,0,0,0
COc1ccc(NC(=O)c2nn(C)c(=O)c3ccccc23)cc1S(=O)(=O)Nc1ccccc1Cl,60,0,0,0,0
Cc1cc(C)n(-c2ccc(C(=O)OCC(=O)Nc3ccc(S(=O)(=O)N4CCCCC4)cc3)cc2)n1,84,0,0,-,0
Oc1ccc(NCc2ccccc2OCc2ccccc2F)cc1,100,0,0,0,0
O=C(Nc1ccc(Cl)cc1)OCCn1nnnc1C(c1ccccc1Cl)N1CCOCC1 (centres undefined),90,0,0,0,0
COC(=O)c1c(C)[nH]c(-c2csc(N)n2)c1C,0,0,13,0,0

# Source: PubChem BioAssay
